By IC50 is commonly meant the concentration that gives 50% inhibition.

Like-named read-outs stand apart in the source and are kept apart here.

Series [1] deals with NRK-52E cells. In words: Cell death assay. In kind it is cell-based, rat. As to conditions: for Protection against cisplatin-induced cell death (LDH release): cisplatin 60 μM, 24 h; for Cytotoxicity of the inhibitor: highest concentration tested. The essentials: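 NRK-52E rat tubular epithelial cells were grown in DMEM with 5% FBS at 37 °C, 5% CO₂, and used within 1 d after confluence. Cells were seeded at 8000–10,000 per well, grown 24 h, then pre-incubated 2 h with serial dilutions of test compound. Cisplatin 60 μM was added, and LDH release was measured after 24 h with a CytoTox96 kit. Mean ± SD, n = 4.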

Series [2] has as its system EndoG. In words: EndoG protein expression by quantitative immunohistochemistry. In kind it is cell-based, rat. As to conditions: NRK-52E cells, cisplatin 60 μM. A digest of the protocol:
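NRK-52E cells were fixed in 5% formalin and stained with rabbit anti-EndoG (1:200 in 0.5% BSA, 0.05% Tween-20, PBS), then AlexaFluor 647 anti-rabbit IgG (1:400), with DAPI counterstain. The control omitted the primary antibody. Red-channel mean optical density was recorded over 10 independent fields per subset. Mean ± SD, n = 4.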

The next series concerns the target T1, DNase II (Sus scrofa, UniProt O62855).
T1 sequence (O62855 22-364): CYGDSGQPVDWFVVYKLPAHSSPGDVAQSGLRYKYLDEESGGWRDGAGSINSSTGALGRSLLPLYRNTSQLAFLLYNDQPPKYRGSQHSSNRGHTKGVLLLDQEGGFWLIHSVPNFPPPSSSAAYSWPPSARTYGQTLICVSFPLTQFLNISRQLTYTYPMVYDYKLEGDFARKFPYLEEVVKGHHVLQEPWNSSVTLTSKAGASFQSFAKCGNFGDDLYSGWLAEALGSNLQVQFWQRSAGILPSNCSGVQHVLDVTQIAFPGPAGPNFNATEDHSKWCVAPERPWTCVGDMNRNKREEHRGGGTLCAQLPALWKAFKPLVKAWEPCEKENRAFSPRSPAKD
In words: HTS fluorescent probe assay with DNase II. The series is classed as biochemical. The settings on record: DNase II 3.32 nM, pH 5.0; compared with DNase I.

In series [3] the target is T2, recombinant human DNase I (Homo sapiens, UniProt P24855).
T2 sequence (P24855 23-282): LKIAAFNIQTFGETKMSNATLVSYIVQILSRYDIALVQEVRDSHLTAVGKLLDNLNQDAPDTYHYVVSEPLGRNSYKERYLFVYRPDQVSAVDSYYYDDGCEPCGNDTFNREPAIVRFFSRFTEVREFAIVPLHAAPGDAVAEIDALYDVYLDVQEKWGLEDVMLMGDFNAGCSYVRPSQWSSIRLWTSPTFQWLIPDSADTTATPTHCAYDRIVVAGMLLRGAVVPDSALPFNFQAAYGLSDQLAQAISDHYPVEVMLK
In words: High-throughput DNase I screening assay. In kind it is biochemical. As to conditions: for Type of inhibition according to Lineweaver–Burk plots: DNase I.

For a further series, the system named is SOD. In words: SOD Determination kit. The series is classed as biochemical. As to conditions: 1 μM and 100 μM.
Another series concerns LDH. As to conditions: 1 μM and 100 μM.
Series [4] has as its system NRK-52E cells. The series can be described thus: TUNEL assay of cisplatin-induced DNA fragmentation. The series is classed as cell-based, rat. As to conditions: inhibitor 100 μM, 24 h cisplatin 60 μM. The essentials: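 Cells were exposed to cisplatin for 24 h in the presence of test compound at 100 μM, fixed in 5% formalin, TUNEL-stained with an in situ cell death detection kit, and counterstained with DAPI. Green-channel mean optical density for TUNEL-positive DNA damage was recorded over 10 independent fields per subset. Mean ± SD, n = 4.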

The target in the next series is Benzonase (Serratia marcescens, UniProt P13717). The series can be described thus: Plasmid incision assay. The series is classed as biochemical, bacterial. The settings on record: 10 μM. The essentials: (§1)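 Plasmid incision: 1 μg pECFP plasmid in 2 mM CaCl₂, 5 mM MgCl₂, 10 mM Tris-HCl pH 7.4, 0.5 mM DTT, test compound in DMSO (1% final), nuclease added, 1 h at 37 °C. The reaction was stopped with SDS/EDTA and run on a 1% agarose TAE gel at 7 V/cm for 35 min. Ethidium bromide-stained supercoiled band was quantified densitometrically.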

A short description of the next series: Solubility in water. In kind it is physicochemical.
Another series relates to protease. The series can be described thus: Protease Fluorescent Detection kit. The series is classed as biochemical. The settings on record: 1 μM and 100 μM.
A further series has as its target micrococcal nuclease (Staphylococcus aureus, UniProt P00644). The series can be described thus: Plasmid incision assay. The series is classed as biochemical, bacterial. The settings on record: 10 μM. The essentials: as §1
Another series concerns the target T3, RNase A (Bos taurus, UniProt P61823).
T3 sequence (P61823 27-150): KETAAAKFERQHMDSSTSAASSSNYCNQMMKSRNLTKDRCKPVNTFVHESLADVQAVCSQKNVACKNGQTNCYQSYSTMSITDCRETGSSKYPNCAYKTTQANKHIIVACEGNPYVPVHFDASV
The series can be described thus: Ribonuclease A Detection kit. The settings on record: 1 μM and 100 μM. In kind it is biochemical.

The target in a further series is T4, recombinant murine EndoG (Mus musculus, UniProt O08600).
T4 sequence (O08600 45-294): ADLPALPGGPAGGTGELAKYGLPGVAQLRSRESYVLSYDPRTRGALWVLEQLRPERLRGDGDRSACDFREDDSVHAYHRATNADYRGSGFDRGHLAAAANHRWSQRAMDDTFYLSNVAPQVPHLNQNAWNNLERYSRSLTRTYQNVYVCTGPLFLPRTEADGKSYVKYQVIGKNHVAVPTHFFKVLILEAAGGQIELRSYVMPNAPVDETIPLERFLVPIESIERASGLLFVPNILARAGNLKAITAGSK
In words: HTS fluorescent probe assay with EndoG. In kind it is biochemical. As to conditions: EndoG 0.14 μM; compared with DNase I. A digest of the protocol:
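Fluorescence was read kinetically at 37 °C, and mean velocity (mRFU/min) was taken over 20 min after background subtraction. Activity was expressed as a percentage of the DMSO control.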

The test system of series [5] is EndoG. In words: EndoG mRNA expression by real-time RT-PCR. The series is classed as cell-based, rat. As to conditions: NRK-52E cells, cisplatin.
[6] abbreviates: read-out: IC50 against DNase I, DNase I 1.72 nM, 37 °C, HTS assay.

Sequence of Benzonase (P13717 22-266): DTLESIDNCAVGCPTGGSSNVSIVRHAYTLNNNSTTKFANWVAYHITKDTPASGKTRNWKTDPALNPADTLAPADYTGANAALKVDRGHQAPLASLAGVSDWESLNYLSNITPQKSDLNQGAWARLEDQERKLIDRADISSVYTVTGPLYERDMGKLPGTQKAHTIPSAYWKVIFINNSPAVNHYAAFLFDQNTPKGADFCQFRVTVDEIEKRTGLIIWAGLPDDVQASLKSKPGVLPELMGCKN

On to “1,3-phenylene-bis-aminoguanidine hydrochloride [IG-17]”, for which, in the series on NRK-52E cells [1], the “Protection against cisplatin-induced cell death (LDH release)” value was “some protection against cisplatin-induced cell death” and the “Cytotoxicity of the inhibitor” value is “significant cytotoxicity”. For the same molecule, the EndoG protein expression result in the series on EndoG [2] was “lower than the control level”. The “Suppression of DNase II activity” value on DNase II was “suppress the activity”. The “Type of inhibition according to Lineweaver–Burk plots” value in [3] was “competitive inhibitors”. The IC50 in [3] (setting [6]) is 8.93 µM. Moreover, the “Inhibition of SOD” value in the series on SOD was “no inhibition activity was observed”. The “Inhibition of LDH” value in the series with LDH is “no inhibition activity was observed”. The “Inhibition of cisplatin-induced DNA fragmentation (TUNEL)” value in the series with NRK-52E cells [4] is reported as “marked inhibition”. For the same molecule, the “Inhibition of Benzonase (PIA)” value on Benzonase is recorded as “absence of inhibition”. For the same molecule, in “Solubility in water”, the Solubility in water result is “unlimited solubility in water”. In addition, the Inhibition of protease entry in the series with protease is given as “no inhibition activity was observed”. In addition, at micrococcal nuclease, the “Inhibition of micrococcal nuclease (PIA)” value was “absence of inhibition”. At RNase A, the “Inhibition of RNase A” value is “no inhibition activity was observed”. In addition, the “Suppression of EndoG activity” value at recombinant murine EndoG is “suppress the activity”.
On to “1,4-phenylene-bis-aminoguanidine hydrochloride [JR-132]”, for which, in the series on NRK-52E cells [1], the “Protection against cisplatin-induced cell death (LDH release)” value was “some protection against cisplatin-induced cell death” and the “Cytotoxicity of the inhibitor” value is on record as “significant cytotoxicity”. Moreover, in the series with EndoG [2], the EndoG protein expression entry is “significantly decreased”. At DNase II, the “Suppression of DNase II activity” value is “suppress the activity”. In [3], the “Type of inhibition according to Lineweaver–Burk plots” value is reported as “competitive inhibitors”. The IC50 in [3] (setting [6]) was determined as 2.73 µM. Further, in the series with SOD, the “Inhibition of SOD” value was “no inhibition activity was observed”. Further, the “Inhibition of LDH” value in the series with LDH is given as “no inhibition activity was observed”. Moreover, in the series with NRK-52E cells [4], the “Inhibition of cisplatin-induced DNA fragmentation (TUNEL)” value is “marked inhibition”. In the series with EndoG [5], the “EndoG mRNA expression” value is given as “significantly decreased”. Besides, the “Inhibition of Benzonase (PIA)” value on Benzonase is listed as “absence of inhibition”. In the series “Solubility in water”, the Solubility in water result is “unlimited solubility in water”. In the series on protease, the Inhibition of protease entry is given as “no inhibition activity was observed”. In addition, the “Inhibition of micrococcal nuclease (PIA)” value on micrococcal nuclease was “absence of inhibition”. The “Inhibition of RNase A” value on RNase A is reported as “no inhibition activity was observed”. For the same molecule, on recombinant murine EndoG, the “Suppression of EndoG activity” value is listed as “suppress the activity”.
In the case of `O=C(O)CN(CCN(CC(=O)O)CC(=O)O)CC(=O)O` [EDTA, ethylenediaminetetraacetic acid, reference compound], in [3], the IC50 was 190 µM.
As to `[Cl-].[Cl-].[Zn+2]` [ZnCl2, reference compound], the IC50 in series [3] (setting [6]) was found to be 18 µM.
